# Laboratory results published in PMC10568961 (Research in Pharmaceutical Sciences, 2023).
# Where two headings read alike, the source gives them in different places. Marks after values point to notes of the source that are not given here.
# Columns and labels:
# [1] = tested on: MRC-5 (human lung fibroblast) cells; experiment: Trypan blue dye exclusion assay, MRC-5 cells; assay type: cell-based
# How it was run: (§1)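 Cells were seeded at 5,000/well for 24 h: MRC-5 in EMEM and A549 in F-12K, each with 10% FBS. They were then given test compound (50, 100, 150 μg/mL), cisplatin (0.5, 1, 2 μg/mL) or 0.5% DMSO control for 24–72 h at 37 °C, 5% CO2. After trypsinisation, viable cells were counted by trypan blue exclusion on a hemocytometer (quadruplicate wells). IC50 came from growth curves. At least three repeats.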
# [2] = tested on: A549 (human lung carcinoma) cells; experiment: Trypan blue dye exclusion assay, A549 cells; assay type: cell-based
# How it was run: as §1
# [3] = tested on: MRC-5 (human lung fibroblast) cells; experiment: MTS cell viability assay, MRC-5 cells; assay type: cell-based
# [4] = tested on: A549 cells; experiment: Scratch assay of cell migration; assay type: cell-based, human
# How it was run: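 A549 monolayers were grown to 90–100% confluence in 24 h, scratched with a pipette tip and washed with PBS; initial gap width was measured at ×400. Cells were then kept in serum-free medium with test compound (0–150 μg/mL) or cisplatin (1 μg/mL) at 37 °C, 5% CO2. Gap widths were read by phase-contrast at each time point to 72 h, giving % wound closure. Three repeats.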
# [5] = tested on: A549 cells; experiment: Matrigel invasion assay; assay type: cell-based, human
# How it was run: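 Matrigel was diluted in cold serum-free medium and gelled overnight at 37 °C in Transwell upper chambers. A549 cells were added in serum-free medium with test compound (0–150 μg/mL) or cisplatin (1 μg/mL), with 10% FBS below as chemoattractant, for 24 and 48 h at 37 °C. Invaded cells were fixed (3.7% paraformaldehyde, methanol), stained with crystal violet and counted in five fields. % invasion was set against uncoated membrane. Three repeats.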
# [6] = MTS cell viability assay, MRC-5 cells; assay type: cell-based, human; conditions: human, MRC-5 lung fibroblast cells
# [7] = tested on: A549 (human lung carcinoma) cells; experiment: MTS cell viability assay, A549 cells; assay type: cell-based; conditions: for viability at 50 µg/mL / viability at 100 µg/mL / viability at 150 µg/mL: read-out: Cell viability (%)
smiles,measurement,setting,value
"N.N.[Cl][Pt][Cl] [DDP, cis-diamminedichloroplatinum II]",Number of cells,"[1]; MRC-5, 0.5 μg/mL, 24 h","13,900 ± 302^b"
same,Number of cells,"[1]; MRC-5, 0.5 μg/mL, 48 h","15,666 ± 418^a,b"
same,Number of cells,"[1]; MRC-5, 0.5 μg/mL, 72 h","21,100 ± 488^a,b"
same,Number of cells,"[1]; MRC-5, 1 μg/mL, 24 h","13,516 ± 414"
same,Number of cells,"[1]; MRC-5, 1 μg/mL, 48 h","15,400 ± 347^a,b"
same,Number of cells,"[1]; MRC-5, 1 μg/mL, 72 h","20,500 ± 465^a,b"
same,Number of cells,"[1]; MRC-5, 2 μg/mL, 24 h","12,933 ± 396^a"
same,Number of cells,"[1]; MRC-5, 2 μg/mL, 48 h","14,933 ± 292^b"
same,Number of cells,"[1]; MRC-5, 2 μg/mL, 72 h","19,666 ± 389^a,b"
same,Number of cells,"[2]; A549, 0.5 μg/mL, 24 h","14,000± 310^a,b"
same,Number of cells,"[2]; A549, 0.5 μg/mL, 48 h","14,050 ± 523^a,b"
same,Number of cells,"[2]; A549, 0.5 μg/mL, 72 h","16,666 ± 420^b"
same,Number of cells,"[2]; A549, 1 μg/mL, 24 h","11,250± 545^a,b"
same,Number of cells,"[2]; A549, 1 μg/mL, 48 h","11,616 ± 590^a,b"
same,Number of cells,"[2]; A549, 1 μg/mL, 72 h","12,833 ± 564^a,b"
same,Number of cells,"[2]; A549, 2 μg/mL, 24 h","8,583± 589^a,b"
same,Number of cells,"[2]; A549, 2 μg/mL, 48 h","9,833 ± 650^a,b"
same,Number of cells,"[2]; A549, 2 μg/mL, 72 h","8,983 ± 310^a,b"
same,"IC50 values, MRC-5 cells","[3]; MTS assay, 72-h",> 2 µg/mL
same,Gap closure (%),"[4]; A549, 0.5 μg/mL, 0 h",0%
same,Gap closure (%),"[4]; A549, 0.5 μg/mL, 24 h","3.09 ± 0.25^a,b %"
same,Gap closure (%),"[4]; A549, 0.5 μg/mL, 48 h",4.36 ± 0.60^a %
same,Gap closure (%),"[4]; A549, 0.5 μg/mL, 72 h",4.77 ± 0.19^a %
same,Gap closure (%),"[4]; A549, 1 μg/mL, 0 h",0%
same,Gap closure (%),"[4]; A549, 1 μg/mL, 24 h","2.52 ± 0.16^a,b %"
same,Gap closure (%),"[4]; A549, 1 μg/mL, 48 h","3.18 ± 0.04^a,b %"
same,Gap closure (%),"[4]; A549, 1 μg/mL, 72 h",3.55 ± 0.42^a %
same,Gap closure (%),"[4]; A549, 2 μg/mL, 0 h",0%
same,Gap closure (%),"[4]; A549, 2 μg/mL, 24 h","2.38 ± 0.06^a,b %"
same,Gap closure (%),"[4]; A549, 2 μg/mL, 48 h","2.92 ± 0.04^a,b %"
same,Gap closure (%),"[4]; A549, 2 μg/mL, 72 h","3.53 ± 0.16^a,b %"
same,Invasion (%),"[5]; A549, 0.5 μg/mL, 24 h","29.01 ± 4.99^a,b %"
same,Invasion (%),"[5]; A549, 0.5 μg/mL, 48 h","18.62 ± 3.11^a,b %"
same,Invasion (%),"[5]; A549, 1 μg/mL, 24 h","26.12 ± 4.22^a,b %"
same,Invasion (%),"[5]; A549, 1 μg/mL, 48 h","16.13 ± 2.66^a,b %"
same,Invasion (%),"[5]; A549, 2 μg/mL, 24 h","20.91 ± 2.05^a,b %"
same,Invasion (%),"[5]; A549, 2 μg/mL, 48 h","14.42 ± 1.57^a,b %"
"COc1ccc(-c2cc(=O)c3c(O)cc(O[C@@H]4O[C@H](CO[C@@H]5O[C@@H](C)[C@H](O)[C@@H](O)[C@H]5O)[C@@H](O)[C@H](O)[C@H]4O)cc3o2)cc1O [Diosmin, diosmin]",IC50,"[1]; Homo sapiens, MRC5, 72 h, read-out: IC50 value, MRC-5 cells",> 150 µg/mL
same,Number of cells,"[1]; MRC-5, 50 μg/mL, 24 h","11,666± 387^a,b"
same,Number of cells,"[1]; MRC-5, 50 μg/mL, 48 h","14,583 ± 489^b"
same,Number of cells,"[1]; MRC-5, 50 μg/mL, 72 h","19,583 ± 405^a,b"
same,Number of cells,"[1]; MRC-5, 100 μg/mL, 24 h","9,583 ± 463^a,b"
same,Number of cells,"[1]; MRC-5, 100 μg/mL, 48 h","12,083 ± 723^a"
same,Number of cells,"[1]; MRC-5, 100 μg/mL, 72 h","17,500 ± 456^a,b"
same,Number of cells,"[1]; MRC-5, 150 μg/mL, 24 h","6,666± 709^a,b"
same,Number of cells,"[1]; MRC-5, 150 μg/mL, 48 h","10,000 ± 630^a,b"
same,Number of cells,"[1]; MRC-5, 150 μg/mL, 72 h","15,833 ± 544^a,b"
same,Number of cells,"[2]; A549, 50 μg/mL, 24 h","13,333± 444^a,b"
same,Number of cells,"[2]; A549, 50 μg/mL, 48 h","18,333 ± 510^b"
same,Number of cells,"[2]; A549, 50 μg/mL, 72 h","26,250 ± 392^a,b"
same,Number of cells,"[2]; A549, 100 μg/mL, 24 h","10,833± 487^a,b"
same,Number of cells,"[2]; A549, 100 μg/mL, 48 h","13,750 ± 538^a,b"
same,Number of cells,"[2]; A549, 100 μg/mL, 72 h","18,750 ± 426^a,b"
same,Number of cells,"[2]; A549, 150 μg/mL, 24 h","6,666± 539^a,b"
same,Number of cells,"[2]; A549, 150 μg/mL, 48 h","8,750 ± 572^a,b"
same,Number of cells,"[2]; A549, 150 μg/mL, 72 h","11,250 ± 559^a,b"
same,IC50,"[2]; Homo sapiens, A549, 72 h, read-out: IC50 values, A549 cells",97.7 ± 4.23 µg/mL
same,"viability at 24 h, 50 μg/mL",[6],80.9 ± 8.46%
same,"viability at 24 h, 100 μg/mL",[6],54.7 ± 7.45%
same,"viability at 24 h, 150 μg/mL",[6],44.9 ± 5.58%
same,"viability at 48 h, 50 μg/mL",[6],78 ± 9.3%
same,"viability at 48 h, 100 μg/mL",[6],53.9 ± 9.19%
same,"viability at 48 h, 150 μg/mL",[6],47.5 ± 2.05%
same,"viability at 72 h, 50 μg/mL",[6],86.7 ± 1.38%
same,"viability at 72 h, 100 μg/mL",[6],71 ± 9.54%
same,"viability at 72 h, 150 μg/mL",[6],49.9 ± 8.02%
same,IC50,"[3]; Homo sapiens, MRC5, 72 h, read-out: IC50 values, MRC-5 cells",150 ± 6.32 µg/mL
same,viability at 50 µg/mL,"[7]; A549, 24 h",72.3 ± 3.23%
same,viability at 100 µg/mL,"[7]; A549, 24 h",61.6 ± 4.07%
same,viability at 150 µg/mL,"[7]; A549, 24 h",45.6 ± 4.59%
same,viability at 50 µg/mL,"[7]; A549, 48 h",71.1 ± 1.37%
same,viability at 100 µg/mL,"[7]; A549, 48 h",57.6 ± 5.15%
same,viability at 150 µg/mL,"[7]; A549, 48 h",47.3 ± 6.78%
same,viability at 50 µg/mL,"[7]; A549, 72 h",54.9 ± 3.43%
same,viability at 100 µg/mL,"[7]; A549, 72 h",50.7 ± 1.19%
same,viability at 150 µg/mL,"[7]; A549, 72 h",35.6 ± 5.95%
same,IC50,"[7]; A549, 72 h, read-out: IC50 values, A549 cells",106 ± 3.52 µg/mL
same,Gap closure (%),"[4]; A549, 50 μg/mL, 0 h",0%
same,Gap closure (%),"[4]; A549, 50 μg/mL, 24 h",4.88 ± 0.82^a %
same,Gap closure (%),"[4]; A549, 50 μg/mL, 48 h","7.58 ± 1.07^a,b %"
same,Gap closure (%),"[4]; A549, 50 μg/mL, 72 h",10.82 ± 1.10^b %
same,Gap closure (%),"[4]; A549, 100 μg/mL, 0 h",0%
same,Gap closure (%),"[4]; A549, 100 μg/mL, 24 h",3.97 ± 0.26^a %
same,Gap closure (%),"[4]; A549, 100 μg/mL, 48 h",6.08 ± 0.87^a %
same,Gap closure (%),"[4]; A549, 100 μg/mL, 72 h","8.24 ± 0.67^a,b %"
same,Gap closure (%),"[4]; A549, 150 μg/mL, 0 h",0%
same,Gap closure (%),"[4]; A549, 150 μg/mL, 24 h","3.32 ± 0.19^a,b %"
same,Gap closure (%),"[4]; A549, 150 μg/mL, 48 h",5.32 ± 0.64^a %
same,Gap closure (%),"[4]; A549, 150 μg/mL, 72 h","6.84 ± 0.55^a,b %"
same,Invasion (%),"[5]; A549, 50 μg/mL, 24 h","43.51 ± 2.39^a,b %"
same,Invasion (%),"[5]; A549, 50 μg/mL, 48 h","38.05 ± 5.14^a,b %"
same,Invasion (%),"[5]; A549, 100 μg/mL, 24 h","38.60 ± 3.31^a,b %"
same,Invasion (%),"[5]; A549, 100 μg/mL, 48 h","31.39 ± 2.71^a,b %"
same,Invasion (%),"[5]; A549, 150 μg/mL, 24 h","34.79 ± 3.59^a,b %"
same,Invasion (%),"[5]; A549, 150 μg/mL, 48 h","27.60 ± 1.62^a,b %"
same,Invasion (%),"[5]; A549, 150 μg/mL, 48 h, listed as diosmin",27.60 ± 1.62%
